In the library only some 2.5% were active in any assay of this set; here they are far more common.
SENP8 block-1 = SENP8 protease inhibitors, primary screen, biochemical, luminescence; Sentrin-specific protease 8 (Homo sapiens), Q96LD8; purified SENP8, Z-RLRGG-aminoluciferin cleavage; inhibition, % at 10 µM; 1.2% of 330,000 active; AID 2540, 2010; in the data active = inhibition above about 50%
SENP6 inh = SENP6 protease inhibitors, primary screen, biochemical, luminescence, uHTS; Sentrin-specific protease 6 (Homo sapiens), Q9GZR1; Recombinant SENP6 catalytic domain, aminoluciferin luminescence; inhibition, % at 10 µM; 1.8% of 330,000 active; AID 2599, 2010;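 active = inhibition above about 50% at the single tested dose, limit read from the data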;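 note: plate controls were DMSO wells with enzyme for no effect and DMSO wells lacking enzyme for full effect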
SENP8 block-2 = human SENP8 protease inhibitors, primary screen, biochemical, fluorescence, Nedd8 protein substrate, uHTS; Sentrin-specific protease 8 (Homo sapiens), Q96LD8; recombinant SENP8; inhibition, % at 20 µM; 0.64% of 360,000 active; AID 602440, 2012; in the data active = inhibition mostly above about 40%, no sharp cut-off; inactive = mostly below about 27%
SENP7 inh = SENP7 protease inhibitors, primary screen, biochemical, luminescence, uHTS; Sentrin-specific protease 7 (Homo sapiens), Q9BQF6; recombinant SENP7, Z-RLRGG-aminoluciferin luminescence, 40 min; inhibition, % at 5 µM; 1.5% of 330,000 active;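 active = inhibition above about 50% at the single test dose, limit read from the data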;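 note: plate controls were DMSO with enzyme for no effect and no enzyme buffer wells for full effect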
Target sequence (Q9BQF6 706-1050 limits assumed): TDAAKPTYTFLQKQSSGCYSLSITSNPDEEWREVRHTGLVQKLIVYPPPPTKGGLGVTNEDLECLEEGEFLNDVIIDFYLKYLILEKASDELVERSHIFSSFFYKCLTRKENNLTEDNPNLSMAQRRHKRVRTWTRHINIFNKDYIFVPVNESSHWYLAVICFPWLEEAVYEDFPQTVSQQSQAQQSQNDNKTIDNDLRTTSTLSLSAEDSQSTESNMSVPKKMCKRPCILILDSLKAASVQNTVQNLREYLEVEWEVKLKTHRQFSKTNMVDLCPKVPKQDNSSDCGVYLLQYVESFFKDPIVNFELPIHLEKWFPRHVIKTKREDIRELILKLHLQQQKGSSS
SENP1 FRET inh = human SENP1 catalytic domain inhibitors, primary screen, biochemical, FRET, uHTS; Sentrin-specific protease 1 (Homo sapiens), Q9P0U3; inhibition, % at 10 µM; AID 624204, 2012; recombinant SENP1 catalytic domain, CyPet-SUMO1-YPet FRET cleavage; 0.21% of 360,000 active;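 active = inhibition at least 30% at 10 µM, raw YFP signal under a set limit, fluorescence ratio 0.5 to 1.5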;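 note: 0% = enzyme with DMSO and 100% = no enzyme wells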
Target sequence (Q9P0U3 419-644 limits assumed): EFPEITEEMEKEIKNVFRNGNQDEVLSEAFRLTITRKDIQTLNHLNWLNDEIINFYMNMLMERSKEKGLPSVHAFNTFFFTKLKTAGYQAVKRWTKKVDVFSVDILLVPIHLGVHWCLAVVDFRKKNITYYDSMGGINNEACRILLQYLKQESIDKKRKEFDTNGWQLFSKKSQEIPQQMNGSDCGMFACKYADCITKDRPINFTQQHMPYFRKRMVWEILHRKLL
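Test system: recombinant human SENP1 catalytic domain, His6-tagged / Medium: pH 8 Tris buffer with EDTA, NaCl, BME, BSA, NP40, catalase / Also added: SUMO1 FRET substrate flanked by Cypet and Ypet, 25 nM / Times: 50 min reaction at room temperature / Signal: FRET, CFP and YFP emission / Control set: no-enzyme low control and enzyme-plus-DMSO high control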
SENP8 conf = SENP8 protease inhibitors, retest, confirmation, biochemical, luminescence, single concentration; inhibition, % at 12.5 µM; Recombinant SENP8, Z-RLRGG-aminoluciferin luminescence, 60 min; shares compounds with SENP7 inh; 40% of 6,200 active;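 active = mean inhibition across replicates above about 50%, limit read from the data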
SENP6 conf = SENP6 protease inhibitors, confirmation, biochemical, luminescence, single concentration. shares compounds with SENP7 inh. recombinant SENP6, Z-RLRGG-aminoluciferin luminescence. inhibition, % at 12.5 µM. 58% of 6,200 active. AID 488915, 2010
SENP7 confirm = SENP7 protease inhibitors, retest, confirmation, biochemical, luminescence, single concentration; 69% of 6,200 active; inhibition, % at 12.5 µM; recombinant SENP7, Z-RLRGG-aminoluciferin luminescence, 40 min; shares compounds with SENP7 inh
Casp3 SENP sel = caspase-3 protease inhibitors, confirmation, selectivity assay for SENP inhibitor project, biochemical, single concentration | shares compounds with SENP7 inh | purified caspase-3, Z-DEVD-aminoluciferin luminescence, 60 min | inhibition, % at 12.5 µM | 60% of 6,200 active;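 active = mean inhibition above about 50%, limit read from the data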;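 note: plate controls were enzyme with DMSO for no effect and wells without caspase-3 for full effect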
SENP luc ctr = interferes with luciferase luminescence in SENP counter-screen | Pre-incubated SENP8/Z-RLRGG-aminoluciferin, luciferase luminescence interference | shares compounds with SENP7 inh | 39% of 6,200 active | AID 488919 | inhibition, % at 12.5 µM;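 active = mean inhibition above about 50% when retested at one dose, limit read from the data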;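 note: plate controls were DMSO wells with completed reaction for no effect and substrate without enzyme for full effect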
* hit, by the source's call; i = inactive; nt = no result given.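 Rule for the calls, unless noted: active = mean inhibition above about 50% in the one-dose retest (limit read from the data); inactive = the rest.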

SMILES | SENP8 block-1 | SENP6 inh | SENP8 block-2 | SENP7 inh | SENP1 FRET inh | SENP8 conf | SENP6 conf | SENP7 confirm | Casp3 SENP sel | SENP luc ctr
Cc1[nH]n(-c2ccccc2)c(=O)c1N=Nc1cccc(Cl)c1 | -3 | -4 | 22 | -14 | 0 | nt | nt | nt | nt | nt
COc1ccc(/C=C2/C(=O)N(Cc3ccccc3)N=C2C)cc1 | -2 | 11 | 18 | 2 | 3 | nt | nt | nt | nt | nt
O=C(Nc1ccc(-c2nc3cccnc3s2)cc1)C1CCCO1 (stereo not given) | 90* | 93* | -384 | 94* | -23 | 95* | 95* | 101* | 97* | 79*
CCc1nc2ccc(C(=O)N(C)Cc3ccco3)cn2c1N(CC)C(=O)NCCc1ccccc1 | nt | nt | -22 | nt | 0 | nt | nt | nt | nt | nt
O=C(CNC(=O)c1ccc(Cl)cc1Cl)OCc1cn2cc(Br)ccc2n1 | -4 | 9 | 9 | 3 | -2 | nt | nt | nt | nt | nt
O=C(Nc1ccc2oc(-c3ccccc3Cl)nc2c1)c1ncn[nH]1 | 35 | 52* | -257 | 24 | -1 | 24 | 20 | 28 | 26 | 0
CC(NCC(=O)Nc1cc(S(=O)(=O)N2CCCCCC2)ccc1Cl)c1ccccc1 (stereo not given) | 0 | -9 | 17 | 4 | -1 | nt | nt | nt | nt | nt
COc1ccc(-c2csc(-c3ccccc3)n2)c(OC)c1 | 84* | 93* | -79 | 89* | -3 | 82* | 91* | 96* | 74* | 26
Cc1noc(C)c1C(=O)OCC(=O)c1cc(C)n(Cc2ccccc2Cl)c1C | 4 | 68* | 8 | 26 | 4 | 2 | 10 | 45 | 30 | 14
O=c1cc(-c2ccccc2)[nH]c2nc3ccccc3n12 | 88* | 88* | -307 | 98* | -54 | 2 | 64* | 64* | 72* | 5
C(=N\Nc1ccccn1)/c1ccc(N2CCOCC2)cc1 | 33 | 19 | -207 | 48 | 18 | nt | nt | nt | nt | nt
CC(=O)c1csc(Nc2ccccc2Cl)n1 | 14 | 42 | 13 | 54* | 0 | 14 | 15 | 70* | 63* | 48
O=C(NS(=O)(=O)Oc1ccccc1F)OC[C@@H]1CCCN2CCCCC12 (stereo not given in full) | -1 | -23 | 18 | 1 | 1 | nt | nt | nt | nt | nt
Cc1ccccc1N=CC1=C(O)c2ccccc2C1=O | 93* | 98* | 40* | 102* | 3 | 94* | 98* | 102* | 97* | 54*
CCCCC(=O)Nc1nc2c(OC)cc([N+](=O)[O-])cc2s1 | -8 | 7 | 14 | 4 | -5 | nt | nt | nt | nt | nt
O=C(O)c1cccc(NC(=O)c2ccc(Cl)c(S(=O)(=O)N3CCCCCC3)c2)c1 | 78* | 85* | 17 | 85* | 2 | 90* | 89* | 98* | 55* | 79*
CSc1cccc(NC(=O)Cn2cccc2)c1 | 3 | 6 | 1 | -1 | 1 | nt | nt | nt | nt | nt
CC(=O)N(C)c1ccc(NC(=S)Nc2cccc3ccccc23)cc1 | 59* | 68* | -423 | 47 | -23 | -22 | -10 | 3 | -3 | -1
NC(=O)CC(NC(=O)c1ccccc1)c1ccc(NCc2ccc(F)c(F)c2)c([N+](=O)[O-])c1 (stereo not given) | 4 | -13 | 23 | -3 | 4 | nt | nt | nt | nt | nt
Clc1cnc(N/N=C/c2ccco2)c(Cl)c1 | 61* | 81* | -70 | -1 | -3 | 15 | 19 | 30 | 84* | 20
Cn1c(NC(=O)c2ccc(F)cc2)nc2ccccc21 | 65* | 80* | -36 | 78* | 1 | 46 | 75* | 95* | 86* | 17
COCCOCCn1c(CCCO)nc2ccccc21 | 11 | -10 | 7 | -1 | 0 | nt | nt | nt | nt | nt
Cc1ccc(-c2noc(/C=C/c3ccccc3)n2)cc1 | 14 | 22 | 10 | 4 | 0 | nt | nt | nt | nt | nt
Nc1nonc1C(=O)NCCNS(=O)(=O)c1ccc(Br)cc1 | -4 | -31 | 9 | 90* | 1 | -4 | 2 | 8 | 6 | -2
Cc1oc(-c2nc3ccccc3n2C)cc1C(=O)c1ccccc1 | 85* | 94* | -58 | 47 | -11 | 94* | 94* | 101* | 94* | 93*
SMILES | SENP8 block-1 | SENP6 inh | SENP8 block-2 | SENP7 inh | SENP1 FRET inh | SENP8 conf | SENP6 conf | SENP7 confirm | Casp3 SENP sel | SENP luc ctr
O=C(Nc1cccc(-c2ccc(N3CCCCC3)nn2)c1)c1ccco1 | 54* | 76* | -11 | 73* | -1 | 77* | 74* | 91* | 75* | 72*
Nc1ccc(-c2nc3c(ccc4ccccc43)[nH]2)cc1 | 31 | 59* | i | 31 | -44 | 24 | 21 | 37 | 18 | -3
OCC[C@@H]1C[C@H](O)[C@@H](O)[C@]2(OCc3ccc(CO)cc32)O1 | nt | nt | 18 | nt | 1 | nt | nt | nt | nt | nt
NC1=C(Br)C(=O)c2ccccc2C1=O | 54* | 76* | 104* | 49 | 3 | 36 | 63* | 27 | 78* | 2
COc1ccc2c(c1)oc(=O)c1cc(OC)ccc12 | 46 | 65* | -212 | 80* | -1 | 42 | 43 | 63* | 65* | 27
Cc1ccc(S(=O)(=O)N2CCOCC2)cc1NC(=O)CSCc1c(C)noc1C | -2 | -7 | 5 | 8 | 2 | nt | nt | nt | nt | nt
COc1ccc(N(C(C)=O)S(=O)(=O)c2cccc3cccnc23)cc1 | 5 | 10 | 11 | 8 | 1 | nt | nt | nt | nt | nt

Compound activity from PubChem BioAssay.
